Laboratory results taken from ChEMBL document CHEMBL4513216, “Probing the Open Global Health Chemical Diversity Library for Multistage-Active Starting Points for Next-Generation Antimalarials” (ACS Infect Dis, 2020).

Test: Toxicity liver stage against HepG2, at 10uM
Type: cell-based
Design: test concentration 10 uM, cell line HepG2-A16-CD81EGFP
Details: human, HepG2-A16-CD81EGFP cells; read-out: INHIBITION
How it was run: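 Uninfected HepG2-A16-CD81EGFP cells, 3 × 10^3 per well, 1536-well, plated on prespotted compound at 10 μM final, parasite-free screening media added to match infected plates; puromycin 10 μM positive, DMSO 0.5% negative; run in parallel with 48 h PbLuc assay at 37 °C, 5% CO2; viability by CellTiter-Glo luminescence, normalized to controls.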

Compound	cytotoxicity at 10 µM
COCCCNS(=O)(=O)c1ccc(N2CCCCS2(=O)=O)cc1	0.308%
CN(C)C(=O)c1cccc(CNc2ccc(C#N)cn2)c1	-4.73%
CCOC(=O)CCn1cnc2onc(-c3ccc(OC)cc3)c2c1=O	18.8%
N#Cc1nc(COc2ccc3c(c2)OCO3)oc1NC1CCCCC1	-41.4%
Cc1cnc2c(c1NCc1cccnc1)c(=O)n(C)c(=O)n2C	-2.02%
O=C(NCC1CCN(c2ncccn2)CC1)c1cnccn1	2.84%
O=S(=O)(NCC(O)c1ccc(C(F)(F)F)cc1)C1CC1 (stereo not given)	-6.9%
O=C(Cc1cccs1)Nc1cnn(C2CCOCC2)c1	-0.779%
COCC1c2nnn(CC3CC3)c2CCN1C(=O)c1sccc1C (stereo not given)	-147%
COC(=O)c1cccc(C(=O)N2CCN(c3cccc(C)c3C)CC2)n1	79.9%
CC(C(=O)NN1CCOCC1)n1nc(C(F)(F)F)c(Cl)c1C1CC1 (stereo not given)	-0.37%
Cc1ccccc1CN1CCCC1c1cccc(Nc2nccs2)n1 (stereo not given)	13.3%
Cc1cc(C2CCCCN2C(=O)c2ccsc2)nc2nccn12 (stereo not given)	-11.8%
Fc1ccc(Cc2cccc(C3CCN(C4CCOCC4)CC3)n2)cc1	4.3%
CCn1cc(C(=O)N2CCOC(c3nc(-c4cccs4)no3)C2)cn1 (stereo not given)	2.91%
CC(=O)N1C[C@@H](c2ccsc2)[C@@H]2CN(Cc3ccccc3Cl)CC[C@@H]21	3.16%
Cc1nccn1-c1nccnc1C1CCN(Cc2ccc(F)cc2)CC1	-5.43%
NCCn1nc(C2CCN(Cc3ccc(Cl)c(Cl)c3)C2)c2nccnc21 (stereo not given)	27.7%
O=C(CCC1CCCC1)N1CCC(c2ncc3c(n2)CCNC3)CC1	-3.91%
CC(c1ccccc1F)N(CC(N)=O)C1CC1 (stereo not given)	-46.3%
CCc1ccc(C(=O)N2CCC(N(C)C(=O)OC(C)(C)C)C2)o1 (stereo not given)	-48%
COc1ccncc1NCc1ccsc1	19%

Compound	cytotoxicity at 10 µM
Cc1noc(C)c1CN1CCN(Cc2nc(C3CC3)no2)CC1	31.4%
Cn1nccc1C1CCN(Cc2ccn(-c3ccccc3)n2)CC1	17.3%
Cc1cccc(CN(Cc2ccccn2)Cc2ncc(C(C)(C)C)o2)c1	3.49%
O=C(c1cc(-c2ccccc2)nc2onc(C3CC3)c12)N1CC[C@H](O)C1	-36.7%
Fc1ccc(NCc2ccncc2)c(OC(F)F)c1	10.5%
CC(C)c1ccc(/C=C/CC(=O)NC2CCS(=O)(=O)CC2)cc1	5.5%
CN1CCOC(CNCCOc2ccc(C#N)cc2)C1 (stereo not given)	9.34%
COCCCSc1ccc(NCc2ccc(C)cn2)cc1	15.8%
Cc1c(NCc2ccc(C#N)cc2)cccc1S(=O)(=O)NC1CC1	20.9%
CN(C(=O)CCC(F)(F)F)c1cccc2ncccc12	1.9%
CC(NC(=O)CSCC(N)=O)c1ccccc1Oc1ccccc1 (stereo not given)	4.84%
Cc1nc(N2CCC3(CCOC3)C2)c2cc[nH]c2n1 (stereo not given)	-2.95%
Cc1cnn(Cc2cc(F)ccc2F)c1NC(=O)C1CCOCC1	-0.303%
CC(C)CC(=O)NCc1cccc(OCCN(C)C2CCOCC2)c1	11.5%
NC(=O)C1CCN(Cc2cc3c(cc2Br)OCCO3)C1 (stereo not given)	0.641%
CCc1nc(C2CCCN2Cc2nc(C(C)(C)C)no2)no1 (stereo not given)	12.9%
NC(=O)c1ccc(N2CCCCC2)c(NC(=O)c2ccc(F)cc2Cl)c1	-4.2%
O=C(c1cccnc1)N1CCCC1C1CCN(Cc2ccccc2)CC1 (stereo not given)	-3.24%
Cc1cc(C)c(CNC(=O)NCC2Cc3ccccc3O2)c(=O)[nH]1 (stereo not given)	-5.21%
CN1CCC(CN(C)S(=O)(=O)CC2CCCCC2)CC1	0.304%
c1cncc(-c2nnc(C3(c4ccc5c(c4)OCO5)CCOCC3)o2)c1	4.02%
Cc1ccc(OCC(O)COC2CCOCC2)c(Cl)c1 (stereo not given)	-5.27%

Compound	cytotoxicity at 10 µM
CO[C@H]1CN(C(=O)OC(C)(C)C)CC1NCc1ccco1 (stereo not given in full)	-46.9%
O=C(c1ccccc1)N1CCCN(C(=O)c2ncncc2Cl)CC1	4.26%
CNC(=O)c1c(C)cccc1NCc1noc(C2CC2)n1	29.7%
Cn1ccc(NC(=O)NC2CCCN(c3ccccc3Cl)C2=O)n1 (stereo not given)	-49.4%
COc1ccc(CN(C)c2nc3c(cnn3C)c(=O)[nH]2)c(OC)c1	58.9%
CC(=O)N1CCCC(C(=O)N2CCN(Cc3cc(C)on3)CC2)C1 (stereo not given)	-52.2%
Cc1ccc(C(=O)NC2CCN(Cc3noc(CC(C)C)n3)CC2)s1	-15.2%
CN(C)Cc1noc2c1CN(Cc1ccc[nH]1)CC2	7.01%
CN(C)Cc1cncc2c1CCN(CC(=O)N(C)C)C2	-99.4%
CC(C)Nc1nc(-c2ccccc2)nc2c1CCN(C(=O)CC#N)CC2	-104%
O=C(N[C@@H]1CN(Cc2ccoc2)C[C@@H]2CCCO[C@@H]21)C1CCC1	-95.8%
Cn1cccc1C(=O)N1CCC2(CC1)CN(c1ccsc1)C(=O)CO2	-76.9%
COc1cc(N2C[C@@H]3COC[C@]3(COc3ccc(C#N)cn3)C2)ncn1	32.2%
CCc1cc(N(C)Cc2ccnc(C)c2)n2nc(C)c(C)c2n1	61.6%
Cc1nc(CN2CCN(c3nc4c(s3)c(C)nn4C)CC2)cs1	15.6%
Cc1cccn2c(CC(=O)N3CCC(CCn4cccn4)CC3)cnc12	-53.1%
Nc1nc2c(c(N3CCN(C(=O)c4cccs4)CC3)n1)CCCC2	7.9%
Clc1cc(N2CCN3CCCCC3C2)nc2[nH]ccc12 (stereo not given)	-9.74%
C[C@@H]1CN(C2(C(=O)N3CCSCC3)Cc3ccccc3C2)C[C@H](C)O1	0.66%
Cc1cncc(C(=O)N2C[C@@H](C(=O)O)[C@H](C(C)C)C2)c1	-4.31%
CCC[C@H]1CN(S(=O)(=O)c2ccc(-c3c(C)noc3C)s2)C[C@@H]1N	8.4%
O=S(=O)(NCc1ccccc1)N1CCCN(c2ccncc2)CC1	-11%

Compound	cytotoxicity at 10 µM
COCCNc1ncnc2c1CCN(C(=O)CC1CCC(=O)N1)CC2 (stereo not given)	1.15%
Cc1cnc(N2CCCC(c3ccccc3)C2)nc1-c1ccnn1C (stereo not given)	-1.18%
COC(=O)c1cc(CN2CCN(c3ncccc3C)CC2)ccc1O	-0.503%
COc1ccnc(CN(C)C(=O)CSc2nnc(N)s2)c1	3.94%
CCn1ccc(C(=O)N2CCCN(Cc3ccccc3F)CC2)cc1=O	9.47%
COc1ccc(C(=O)C2CCCN(CCc3ccccc3)C2)c(OC)c1 (stereo not given)	7.8%
CN(C)CC(Nc1nc(N)nc2c1CCNCC2)c1ccccc1 (stereo not given)	-2.92%
Cc1ccsc1CN1CCC(n2cc(C(O)c3ccccc3)nn2)CC1 (stereo not given)	8.69%
Cc1nn(CCO)cc1CN1CCCC1c1nc2c(C)cccc2[nH]1 (stereo not given)	3.83%
Cc1cc(CC(C)NC(=O)Cc2cc(F)ccc2C)[nH]n1 (stereo not given)	-42.9%
O=C1NCCCC12CCN(Cc1ccc(SC3CCCCC3)o1)C2 (stereo not given)	-3.33%
CSc1cccc(CN(C)C(=O)Nc2nc(C)n(C)n2)c1	2.78%
COc1cccc(Cn2ncnc2CCC(C)N2CCN(C)CC2)c1 (stereo not given)	-4.05%
CCc1cnc(N)nc1NCc1ccc(OC)cc1OC	14.7%
CCOC(=O)CC(NC(=O)c1cn(Cc2ccccc2F)nn1)C(C)C (stereo not given)	-0.99%
c1ccc(C(CC2CN(Cc3c[nH]cn3)CCO2)c2ccccc2)cc1 (stereo not given)	-5.54%
C[C@@H]1CN(CC(C)(C)N2CCCCC2)CC[C@@]1(O)C1CC1	-4.6%
NCC(=O)N1CCCCC1c1ccc(F)cc1 (stereo not given)	-43.4%
CCC[C@H]1CN(Cc2cc(C#N)n(C)c2C)C[C@@H]1N(C)C	-152%
O=C(c1csnn1)N1CCc2[nH]nc(COc3cccc(Cl)c3)c2C1	-60%
Cc1nc2ccccc2n1Cc1cc(C(=O)N2C[C@@H](C)O[C@@H](C)C2)no1	25.7%
CN1CC2(CCN(CCOCCO)CC2)CC(c2ccccc2)C1=O (stereo not given)	-9.88%

Compound	cytotoxicity at 10 µM
CC(C)(C)c1nccc(C2(c3ccccc3Cl)CCNCC2)n1	-1.15%
CCCn1cc(-c2ccnc(NC3CCCc4ccccc43)n2)c(C)n1 (stereo not given)	81.4%
CC(=O)c1ccn(CC(=O)Nc2nn(CC3CC3)c3ccccc23)n1	9.34%
C=Cc1ccc(C(=O)N2CCCC(Nc3ccc(OC)cc3)C2)cc1 (stereo not given)	-12%
CCn1ccnc1CN1CCC(CCC(=O)Nc2ccccc2Cl)CC1	-26.5%
Cc1cc(C)c2cc(CNCc3ccccc3)c3nn(C)c(=O)n3c2c1	-1.47%
NC(=O)c1ccc(CNC(=O)Nc2cn[nH]c2)cc1	-20.4%
Cc1nn(C)c(C)c1C1CCCN1Cc1cccc(OCC(N)=O)c1 (stereo not given)	-0.192%
CCc1nc(CN2CCCN(C(=O)CCc3ccco3)CC2)cs1	1.42%
O=C(NCC1CCC2(CCNCC2)CO1)c1cnccn1 (stereo not given)	9.51%
Cc1cccc(C(=O)N2CC[C@]3(C[C@H](OCc4ccccn4)CO3)C2)c1	-70.9%
COc1ccc(CN2CCCC3(CCN(c4ccsc4)C3=O)C2)cc1 (stereo not given)	6.92%
CCN(CC)[C@@H]1CN(C(=O)c2ccc(C#N)cc2)[C@@H]2CCCO[C@H]12	-151%
CN(C)C(=O)CN1CCc2ncnc(NC3CCC3)c2CC1	-94.4%
c1ccc2c(c1)C(NC1CCCC1)CC21CCNCC1 (stereo not given)	-120%
CN(C)C(=O)CN1CCC2(CCCN(Cc3cccnc3)C2)C1=O (stereo not given)	-103%
Cc1nc(C2(O)CCCNCC2)sc1CCOc1ccc(Cl)cc1 (stereo not given)	12.7%
CC(C)CN1C(=O)C2(CCN(CC3CCOCC3)C2)c2ccccc21 (stereo not given)	-71.2%
Cc1ccc2c(n1)N(CCN(C)C)CCN(C(=O)c1cccs1)C2	-69.8%
CN(C)[C@@H]1CCN(C(=O)Cc2cccs2)[C@H]1Cc1ccncc1	-70.1%
Cn1cccc1C(=O)N1CCC2(CCN2c2ncccn2)C1 (stereo not given)	10.7%
CCC1=NN2C(=N)C(=Cc3cccn3-c3cccc(Cl)c3)C(=O)N=C2S1	-5.7%
